Test results published in ChEMBL document CHEMBL5126625, “Discovery of AZD4831, a Mechanism-Based Irreversible Inhibitor of Myeloperoxidase, As a Potential Treatment for Heart Failure with Preserved Ejection Fraction” (J Med Chem, 2022).
Values after ≈ are worked out from the molar mass of the structure shown.

Assays:
[1] = target: Voltage-gated inwardly rectifying potassium channel KCNH2 (Homo sapiens, UniProt Q12809)
Cytochrome P450 1A2 = target: T1, Cytochrome P450 1A2 (Homo sapiens, UniProt P05177); test: Inhibition of human recombinant CYP1A2 using coumarin as substrate preincubated with enzyme for 10 mins followed by NADPH addition and measured after 20 to 50 mins by fluorescence based method
T1 sequence (P05177 whole entry): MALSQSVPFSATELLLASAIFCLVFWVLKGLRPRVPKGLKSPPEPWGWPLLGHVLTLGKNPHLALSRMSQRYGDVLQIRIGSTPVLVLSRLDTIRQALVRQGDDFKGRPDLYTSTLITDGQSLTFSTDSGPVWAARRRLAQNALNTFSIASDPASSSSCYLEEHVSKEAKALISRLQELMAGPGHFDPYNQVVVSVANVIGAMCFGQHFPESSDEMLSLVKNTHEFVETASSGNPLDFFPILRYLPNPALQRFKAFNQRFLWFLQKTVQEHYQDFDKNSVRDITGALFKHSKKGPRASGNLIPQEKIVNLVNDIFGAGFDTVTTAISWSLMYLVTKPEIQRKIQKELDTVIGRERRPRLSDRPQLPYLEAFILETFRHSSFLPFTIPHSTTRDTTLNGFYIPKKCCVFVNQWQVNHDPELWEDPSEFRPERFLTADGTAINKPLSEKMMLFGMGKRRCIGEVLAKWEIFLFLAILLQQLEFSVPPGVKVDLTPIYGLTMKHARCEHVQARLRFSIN

[2] = Oral bioavailability in Beagle dog measured up to 24 hrs by LC-MS/MS analysis; assay type: ADME, organism-based, Canis lupus familiaris; settings: in vivo
Mus musculus = test: In vivo inhibition of MPO in peritoneal lavage of zymosan-induced neutrophilic peritonitis BALB/c mouse model at 0.01 to 10 umol/kg, po administered 2 hrs prior to zymosan injection and measured after 2 hrs by chemiluminescence assay; assay type: functional, organism-based; settings: dose 0.01-10 µmol/kg, time 4.0 hrs, DDE = dose-dependent effect
How it was run: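 BALB/c mice given 10, 1, 0.1 or 0.01 µmol/kg orally 2 h before intraperitoneal zymosan. Peritoneal lavage collected 2 h later and peroxidase activity quantified by chemiluminescence; neutrophils dominate the infiltrate, so activity attributed to MPO.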

[3] = Toxicity in rat bone marrow by micronucleus test
Cytochrome P450 3A4 = Cytochrome P450 3A4 (Homo sapiens, UniProt P08684)
physchem = settings: phosphate buffer, pH 7.4
[4] = Oral bioavailability in Wistar Han rat measured up to 24 hrs by LC-MS/MS analysis; assay type: ADME, organism-based; settings: in vivo
[5] = Toxicity in dog assessed as NOAEL by 9 months toxicology study; parameters: species or system Canis lupus familiaris; settings: in vivo, 6570 h
How it was run: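 Pivotal 9-month repeat-dose toxicology study in dogs with daily dosing up to 100 mg/kg/day. Endpoints included food consumption, body weight and pathology. The NOAEL was assigned from these findings.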

[6] = Lipophilicity, log D of the compound; settings: octanol/water
Cytochrome P450 2C9 = Cytochrome P450 2C9 (Homo sapiens, UniProt P11712); test: Inhibition of human recombinant CYP2C9 using coumarin as substrate preincubated with enzyme for 10 mins followed by NADPH addition and measured after 20 to 50 mins by fluorescence based method
[7] = Toxicity in female rat assessed as NOAEL by 6 months toxicology study; settings: in vivo, 4380 h
How it was run: (§1)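 Pivotal 6-month repeat-dose toxicology study in rats with daily dosing up to 125 mg/kg/day. Males and females were assessed separately, and a NOAEL was assigned for each sex.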

[8] = Apparent permeability of the compound across apical to basolateral side in human Caco-2 cells at 10 uM by LC-MS/MS analysis
Cytochrome P450 2D6 = Cytochrome P450 2D6 (Homo sapiens, UniProt P10635); test: Inhibition of CYP2D6 (unknown origin) using coumarin as substrate preincubated with enzyme for 10 mins followed by NADPH addition and measured after 20 to 50 mins by fluorescence based method
[9] = Toxicity in dog assessed as food intake by 9 months toxicology study; parameters: species or system Canis lupus familiaris; settings: in vivo, 6570 h
How it was run: (§2)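 Pivotal 9-month repeat-dose toxicology study in dogs at doses up to 100 mg/kg/day, with food consumption, body weight and pathology monitored.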

[10] = Toxicity in dog assessed as body weight by 9 months toxicology study; parameters: species or system Canis lupus familiaris; settings: in vivo, 6570 h
How it was run: as §2

Cytochrome P450 2C19 = Cytochrome P450 2C19 (Homo sapiens, UniProt P33261); test: Inhibition of human recombinant CYP2C19 using coumarin as substrate preincubated with enzyme for 10 mins followed by NADPH addition and measured after 20 to 50 mins by fluorescence based method
[11] = Toxicity in male rat assessed as NOAEL by 6 months toxicology study; settings: in vivo, 4380 h
How it was run: as §1

[12] = Drug uptake in human hepatocytes assessed as covalent binding measured per mg protein; assay type: ADME, cell-based, Hepatocyte
How it was run: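 [14C]-labelled compound incubated with human hepatocytes; covalently bound radioactivity expressed as pmol per mg protein.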

Voltage-gated inwardly rectifying potassium channel KCNH2, sequence (Q12809 whole entry): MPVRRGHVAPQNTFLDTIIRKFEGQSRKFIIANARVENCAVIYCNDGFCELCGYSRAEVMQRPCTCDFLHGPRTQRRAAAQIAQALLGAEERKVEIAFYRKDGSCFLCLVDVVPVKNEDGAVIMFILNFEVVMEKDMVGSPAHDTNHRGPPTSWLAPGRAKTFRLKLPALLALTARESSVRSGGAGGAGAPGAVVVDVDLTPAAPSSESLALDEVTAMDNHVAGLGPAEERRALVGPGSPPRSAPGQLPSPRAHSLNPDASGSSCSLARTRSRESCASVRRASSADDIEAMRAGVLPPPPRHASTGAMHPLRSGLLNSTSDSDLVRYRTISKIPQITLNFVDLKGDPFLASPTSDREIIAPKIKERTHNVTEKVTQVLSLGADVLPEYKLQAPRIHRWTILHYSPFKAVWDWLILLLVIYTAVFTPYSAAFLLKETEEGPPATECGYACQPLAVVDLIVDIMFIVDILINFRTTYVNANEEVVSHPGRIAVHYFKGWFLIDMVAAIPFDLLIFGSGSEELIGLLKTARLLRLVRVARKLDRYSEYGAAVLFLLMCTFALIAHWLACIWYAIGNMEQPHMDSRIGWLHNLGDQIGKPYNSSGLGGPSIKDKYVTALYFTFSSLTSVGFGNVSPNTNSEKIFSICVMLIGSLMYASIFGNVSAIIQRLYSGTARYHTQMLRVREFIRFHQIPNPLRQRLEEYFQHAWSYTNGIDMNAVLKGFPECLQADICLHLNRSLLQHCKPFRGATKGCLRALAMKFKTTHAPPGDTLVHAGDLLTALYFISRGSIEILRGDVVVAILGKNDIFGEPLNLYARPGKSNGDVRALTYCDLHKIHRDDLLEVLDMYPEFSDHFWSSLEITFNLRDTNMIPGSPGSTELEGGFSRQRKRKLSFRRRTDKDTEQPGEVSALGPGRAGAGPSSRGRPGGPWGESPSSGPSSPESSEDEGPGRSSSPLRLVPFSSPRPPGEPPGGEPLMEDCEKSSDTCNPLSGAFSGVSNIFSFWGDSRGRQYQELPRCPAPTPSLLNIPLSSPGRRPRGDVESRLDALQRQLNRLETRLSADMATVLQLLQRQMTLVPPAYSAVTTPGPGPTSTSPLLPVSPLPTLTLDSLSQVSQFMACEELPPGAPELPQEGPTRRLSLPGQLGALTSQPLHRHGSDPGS
Cytochrome P450 3A4, sequence (P08684 whole entry): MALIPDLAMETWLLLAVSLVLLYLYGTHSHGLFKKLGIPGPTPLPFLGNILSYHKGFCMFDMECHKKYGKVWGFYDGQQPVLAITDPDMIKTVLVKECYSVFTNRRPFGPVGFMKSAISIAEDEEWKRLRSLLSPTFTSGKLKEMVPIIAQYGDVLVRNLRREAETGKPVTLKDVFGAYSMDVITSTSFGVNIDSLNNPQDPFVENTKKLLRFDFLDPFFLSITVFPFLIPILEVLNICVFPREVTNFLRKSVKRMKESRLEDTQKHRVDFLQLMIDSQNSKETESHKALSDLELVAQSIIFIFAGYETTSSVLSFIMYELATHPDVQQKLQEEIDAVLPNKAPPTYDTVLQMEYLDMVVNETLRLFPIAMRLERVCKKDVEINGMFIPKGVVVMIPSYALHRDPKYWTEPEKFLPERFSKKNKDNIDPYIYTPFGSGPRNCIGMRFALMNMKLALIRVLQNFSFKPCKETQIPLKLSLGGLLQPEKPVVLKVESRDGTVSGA
Cytochrome P450 2C19, sequence (P33261 whole entry): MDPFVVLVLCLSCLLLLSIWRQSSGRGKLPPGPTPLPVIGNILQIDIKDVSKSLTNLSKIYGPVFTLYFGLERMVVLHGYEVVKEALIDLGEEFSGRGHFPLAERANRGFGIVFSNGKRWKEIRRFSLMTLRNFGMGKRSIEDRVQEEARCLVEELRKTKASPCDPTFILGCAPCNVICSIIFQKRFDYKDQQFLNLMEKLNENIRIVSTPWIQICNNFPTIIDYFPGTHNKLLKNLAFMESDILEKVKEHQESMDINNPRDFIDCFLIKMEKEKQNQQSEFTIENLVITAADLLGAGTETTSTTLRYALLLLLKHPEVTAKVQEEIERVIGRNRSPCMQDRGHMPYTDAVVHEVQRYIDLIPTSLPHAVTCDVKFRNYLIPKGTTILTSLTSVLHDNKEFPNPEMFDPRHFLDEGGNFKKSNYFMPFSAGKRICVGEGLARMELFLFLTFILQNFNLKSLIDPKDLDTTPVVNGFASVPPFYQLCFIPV
Cytochrome P450 2D6, sequence (P10635 whole entry): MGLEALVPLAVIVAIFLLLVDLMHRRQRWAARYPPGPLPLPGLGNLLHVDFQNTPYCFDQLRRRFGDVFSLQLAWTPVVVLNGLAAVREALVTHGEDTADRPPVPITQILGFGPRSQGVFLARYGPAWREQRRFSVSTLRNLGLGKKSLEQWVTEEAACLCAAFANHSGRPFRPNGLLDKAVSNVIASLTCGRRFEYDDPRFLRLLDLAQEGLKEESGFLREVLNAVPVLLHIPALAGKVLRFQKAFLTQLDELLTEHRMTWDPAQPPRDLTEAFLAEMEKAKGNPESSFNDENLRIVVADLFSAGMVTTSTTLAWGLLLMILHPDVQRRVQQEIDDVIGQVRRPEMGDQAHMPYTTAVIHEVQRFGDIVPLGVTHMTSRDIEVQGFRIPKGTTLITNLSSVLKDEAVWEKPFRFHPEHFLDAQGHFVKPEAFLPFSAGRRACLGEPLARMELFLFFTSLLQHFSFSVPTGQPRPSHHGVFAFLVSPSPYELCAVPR
Cytochrome P450 2C9, sequence (P11712 whole entry): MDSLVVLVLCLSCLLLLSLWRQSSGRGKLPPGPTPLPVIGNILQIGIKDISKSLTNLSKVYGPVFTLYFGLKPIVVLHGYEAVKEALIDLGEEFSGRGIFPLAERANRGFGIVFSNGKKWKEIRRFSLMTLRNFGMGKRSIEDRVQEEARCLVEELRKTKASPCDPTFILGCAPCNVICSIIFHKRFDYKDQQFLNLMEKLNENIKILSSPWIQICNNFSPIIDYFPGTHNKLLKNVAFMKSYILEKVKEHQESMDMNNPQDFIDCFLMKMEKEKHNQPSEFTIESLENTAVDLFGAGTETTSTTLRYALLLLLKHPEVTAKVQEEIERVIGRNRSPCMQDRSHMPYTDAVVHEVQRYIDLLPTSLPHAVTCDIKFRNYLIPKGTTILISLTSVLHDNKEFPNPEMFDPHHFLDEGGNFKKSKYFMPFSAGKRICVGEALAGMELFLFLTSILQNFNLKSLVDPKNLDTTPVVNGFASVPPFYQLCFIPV

## C[C@@H](N)c1cc(Cl)ccc1Cn1c(=S)[nH]c(=O)c2[nH]ccc21
[1]
  IC50: 21 µM
Cytochrome P450 1A2
  IC50: > 30 µM
[2]
  bioavailability: 52%
Mus musculus
  inhibition: Dde
[3]
  Activity: Non-Toxic
Cytochrome P450 3A4
  IC50: 6 µM
physchem
  solubility thermodynamic at 18 h: 270 µM (≈ 90.4 µg/mL)
[4]
  bioavailability: 61%
[5]
  NOAEL: 100 mg/kg/day
[6]
  logD: 1.2
Cytochrome P450 2C9
  IC50: > 30 µM
[7]
  NOAEL: 125 mg/kg/day
[8]
  Papp A→B at 10 µM: 11 ×10⁻⁶ cm/s
Cytochrome P450 2D6
  IC50: > 30 µM
[9]
  Activity: Non-Toxic
[10]
  Activity: Non-Toxic
Cytochrome P450 2C19
  IC50: > 30 µM
[11]
  NOAEL: 125 mg/kg/day
[12]
  Drug uptake: 56 pmol
